Compound activity deposited in PubChem by several laboratories.
Tn7 DDE FP: inhibitors of Tn7 peptide binding to fibrin DD(E), primary screen, biochemical, fluorescence polarization, human fibrin, Tn7 probe; Fibrinogen beta chain (Homo sapiens), P02675; FP displacement of FITC-Tn7 peptide from fibrin DD(E); 0% = median of compound wells per plate; inhibition, % at 8.3 µM; 0.13% of 370,000 active; AID 720508, 2013;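 active = inhibition above the mean of compounds falling within the control limits plus 3 SD of them, cut at about 14% in these data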
Target sequence (P02675 whole entry, looked up): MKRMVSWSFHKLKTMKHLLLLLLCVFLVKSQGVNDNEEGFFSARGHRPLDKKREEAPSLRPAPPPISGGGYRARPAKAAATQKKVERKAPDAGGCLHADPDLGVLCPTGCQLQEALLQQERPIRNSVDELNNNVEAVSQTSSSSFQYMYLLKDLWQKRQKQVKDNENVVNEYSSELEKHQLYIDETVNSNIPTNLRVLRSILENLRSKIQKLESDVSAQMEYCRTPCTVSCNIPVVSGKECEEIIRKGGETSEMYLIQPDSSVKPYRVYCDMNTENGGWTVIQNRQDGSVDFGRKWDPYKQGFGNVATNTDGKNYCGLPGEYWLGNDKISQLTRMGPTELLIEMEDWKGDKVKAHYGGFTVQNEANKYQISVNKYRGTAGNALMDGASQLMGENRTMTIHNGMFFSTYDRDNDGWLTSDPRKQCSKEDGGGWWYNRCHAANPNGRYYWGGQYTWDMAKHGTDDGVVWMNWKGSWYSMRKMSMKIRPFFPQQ
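Test system – human fibrin DD(E) · Times – 10 min preincubation, 3 h with tracer, room temperature · Detection – fluorescence polarization of the labelled Tn7 tracer · Measure – percent inhibition normalized to high-control wells · Benchmarks – high control wells with 10 µM unlabelled Aha-Tn7 peptide (full inhibition) · Repeats – singlicate testing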
SKN-1 block: suppressors of acrylamide-induced Pgst-4::GFP reporter in worms, primary screen, SKN-1 inhibitor project, whole organism, uHTS, GFP/RFP fluorescence ratio, strain VP596; C. elegans VP596 Pgst-4::GFP/RFP ratio, 24 h; AID 624304, 2012; inhibition, % at 21.8 µM; 0.49% of 360,000 active;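 active = interference check ratio from 0.5 to 1.5 plus GFP to RFP signal ratio inhibition reaching or exceeding a fixed threshold, cut at about 30% in these data, passing the limit was not always enough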
MT1-MMP act inh: blockers of MT1-MMP proenzyme processing, primary screen, HT1080 RFP-PRO-GFP cells, GFP/RFP fluorescence. GFP/RFP ratio fluorescence, overnight; percent of plate control window, DMSO zero. GFP/RFP ratio change, % at 20 µM. 0.061% of 360,000 active. AID 651647, 2012;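 active = GFP/RFP ratio change of at least 30% with cell ATP level not reduced by more than half and red fluorescence within 50% of control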
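Compound: 20 µM single dose, 1% DMSO / System: HT1080 RFP-PRO-GFP cells / Controls: DMSO and RFP-L50D-GFP cell wells / Read-out basis: GFP/RFP fluorescence ratio / Schedule: overnight compound exposure at 37 °C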
Tn6 DDE FP: inhibitors of Tn6 peptide binding to fibrin DD(E), primary screen, biochemical, fluorescence polarization, human fibrin, Tn6 probe; Fibrinogen beta chain (Homo sapiens), P02675; Fibrin DD(E) TRITC-Tn6 fluorescence polarization displacement; inhibition, % at 8.3 µM; 0.21% of 370,000 active; AID 720509, 2013;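 active = inhibition above a per-campaign cutoff: mean of compounds within control limits plus 3 SD, cut at about 15% in these data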
MT1-MMP act val: MT1-MMP activation inhibitors, hit retest, confirmation, single concentration, fluorescence, HT1080 RFP-PRO-GFP cells; shares compounds with MT1-MMP act inh; GFP and RFP fluorescence ratio, overnight; inhibition, % at 20 µM; 10% of 200 active;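 active = inhibition of at least 50% in the primary cell screen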
DDE Tn7 confirm: inhibitors of Tn7 peptide binding to fibrin DD(E), confirmation, biochemical, fluorescence polarization, human fibrin, Tn7 probe; shares compounds with Tn7 DDE FP; 5% of 460 active; FP displacement of TRITC-Tn7 peptide from DD(E); 0% set at plate's compound-well median; inhibition, % at 8.3 µM;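 active = inhibition above the campaign cutoff, the mean of compounds within control limits plus 3 SD, cut at about 14% in these data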;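 note: displacers lower polarization since freed probe rises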
Tn7 DDE ctr: DD(E)-Tn7 binding inhibition, counter-screen; shares compounds with Tn7 DDE FP; fibrin DD(E), TRITC-Tn7 probe displacement, fluorescence polarization; inhibition, % at 8.3 µM; 3% of 460 active; AID 720633;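 active = inhibition above the cutoff, the mean of compounds lying between the control bounds plus 3 SD of those compounds, cut at about 17% in these data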
Tn6 DDE ctr: counter-screen hit for Tn6 peptide-fibrin DD(E) binding disruption | shares compounds with Tn6 DDE FP | TRITC-Tn6 fluorescence polarization displacement; 0% = median of compound wells, not DMSO | inhibition, % at 8.3 µM | 2% of 680 active;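 active = inhibition above the mean of test compounds lying between the control limits plus 3 SD of those, cut at about 14% in these data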
DDE Tn6 confirm: inhibitors of Tn6 peptide binding to fibrin DD(E), confirmation, biochemical, fluorescence polarization, human fibrin, Tn6 probe | shares compounds with Tn6 DDE FP | FP displacement of TRITC-Tn6 peptide from DD(E); 0% = per-plate median of test wells | inhibition, % at 8.3 µM | 10% of 680 active | AID 720631, 2013;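 active = inhibition above the mean of compounds lying within the control limits plus 3 SD, cut at about 16% in these data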
Numbers stand for hits; n = inactive; x = not tested or not shown; + = active, no number. This is a sample that favours compounds with a hit; in the whole collection about 0.84% have one here.

SMILES | Tn7 DDE FP | SKN-1 block | MT1-MMP act inh | Tn6 DDE FP | others
Cc1ccc2cc(C=C(C#N)C#N)c(Cl)nc2c1 | 15.0 | n | n | n | DDE Tn7 confirm=n;Tn7 DDE ctr=n
COC(=O)CC1(CC(=O)OC)C(=O)N(c2ccccc2)C(=O)N(c2ccccc2)C1=O | n | n | n | n
COC(=O)CC1(CC(=O)OC)C(=O)NC(=O)NC1=O | n | n | n | 17.5 | Tn6 DDE ctr=n;DDE Tn6 confirm=n
COc1ccc(-n2nc(C(=O)NCC(=O)N3CCC4(CC3)OCCO4)c3ccccc3c2=O)cc1OC | n | n | n | n
COC(=O)C(O)(c1ccc(N=Cc2ccccc2O)c(C)c1)C(F)(F)F (centres undefined) | 15.8 | n | n | n | DDE Tn7 confirm=n;Tn7 DDE ctr=n
CCOC(=O)C(O)(c1ccc(NC(=O)NC2CCCCC2)cc1)C(F)(F)F (centres undefined) | n | n | n | 17.0 | Tn6 DDE ctr=n;DDE Tn6 confirm=n
CCC(C)N1C(=O)/C(=C\c2ccc(N3CCCCCC3)cc2)C(=O)NC1=S (centres undefined) | n | n | 33.5 | n | MT1-MMP act val=n
O=C1NCN(c2ccccc2)C12CCN(C(c1ccnc3ccccc13)c1nnnn1-c1ccc3c(c1)OCCO3)CC2 (centres undefined) | n | n | n | n
CN1Cc2cnnn2-c2ccccc2C1c1ccccc1 (centres undefined) | n | n | n | n
OCCNc1c2c(nc3ccccc13)CCCC2 | n | n | n | n
C[n+]1c2ccccc2nc2ccc(NCCO)cc21 | n | n | 55.1 | + | MT1-MMP act val=n;Tn6 DDE ctr=n;DDE Tn6 confirm=122.2
CC(=O)C1=C(C)OC2=C(C(=O)CCC2)[C@@]12C(=O)N(C)c1ccccc12 | n | x | x | n
c1ccc(-c2nc3ccccc3nc2-c2ccc(CN3CCC(n4nnc5ccccc54)CC3)cc2)cc1 | n | x | x | n
O=C(O)C(Br)CBr (centres undefined) | n | n | n | n
CN1C(=O)C(=Cc2ccc(Sc3ccccc3)o2)C(=O)N(C)C1=O | n | n | 32.7 | n | MT1-MMP act val=n
CN(C)c1ccc(/C=C/C=C2/C(=O)NC(=O)N(c3ccccc3)C2=O)cc1 | n | n | n | 22.9 | Tn6 DDE ctr=n;DDE Tn6 confirm=39.8
O=C1NC(=O)N(c2ccccc2)C(=O)/C1=C/C=C/c1ccco1 | n | n | n | n
O=C(O)CCn1cc(C=C2C(=O)NC(=O)NC2=O)c(-c2cc3ccccc3oc2=O)n1 | n | n | n | n
CC1CC2CC(=O)CCC2(C)C2CCC3(C)C(O)CCC3C12 (centres undefined) | n | n | n | n
Cc1cccc(-n2c(O)c(C=NCCN3CCNCC3)c(=O)[nH]c2=S)c1 | n | n | n | 15.6 | Tn6 DDE ctr=n;DDE Tn6 confirm=n
COC(=O)C(O)(c1ccc(NC(=O)c2cccs2)c(C)c1)C(F)(F)F (centres undefined) | n | n | n | n
COc1cc2c(cc1OC)-c1c(OC)c(OC)cc3c1[C@H](C2)N(C)CC3 | n | n | 50.4 | n | MT1-MMP act val=n
Cc1ccc2c(c1)[C@@H]1CN(C)CC[C@@H]1N2C(=O)Nc1cccc(C(F)(F)F)c1 | n | n | n | 17.0 | Tn6 DDE ctr=n;DDE Tn6 confirm=n
CCN1/C(=C/C=C/C2=[N+](CC)c3ccccc3C2(C)C)C(C)(C)c2ccccc21 | n | n | n | + | Tn6 DDE ctr=n;DDE Tn6 confirm=93.2
CC[C@@H](CO)NC(=O)[C@@H]1C=C2c3cccc4[nH]cc(c34)C[C@H]2N(C)C1 | 16.3 | n | n | n | DDE Tn7 confirm=n;Tn7 DDE ctr=n
SMILES | Tn7 DDE FP | SKN-1 block | MT1-MMP act inh | Tn6 DDE FP | others
Cc1ccc(-[n+]2c(Cc3nn(-c4ccccc4)c(C)[n+]3-c3ccc(C)cc3)nn(-c3ccccc3)c2C)cc1 | n | n | n | n
CCC(C)N1C(=O)/C(=C\c2cc3c4c(c2)CCCN4CCC3)C(=O)NC1=S (centres undefined) | n | n | n | n
COC(=O)C1=C(c2cccc(OC)c2OC)C[C@@H]2CC[C@H]1N2C(=O)NCC1CC1 | n | n | n | n
CN1C(=O)/C(=C\c2ccc(N3CCCCC3)o2)C(=O)NC1=S | n | 33.4 | n | n
Cc1ccc(OC(=O)N(C)C[C@H]2OCc3cnnn3CCCC(=O)N([C@H](C)CO)C[C@@H]2C)cc1 | n | n | n | n
CCOC(=O)C(O)(c1ccc(NC(=O)c2ccc(Cl)c(Cl)c2)cc1)C(F)(F)F (centres undefined) | n | n | n | n
CCCCn1c(O)c(C(CC)=Nc2ccc(C(=O)O)cc2)c(=O)[nH]c1=O | 15.2 | n | n | n | DDE Tn7 confirm=n;Tn7 DDE ctr=n
CCOc1cc2c(cc1OCC)-n1cccc1C(c1ccccc1OC)NC2 (centres undefined) | n | n | n | n
CNc1ccc2nc3ccccc3[n+](C)c2c1 | n | n | 67.3 | + | MT1-MMP act val=n;Tn6 DDE ctr=n;DDE Tn6 confirm=94.2
C[N+]1=C(/C=C/Nc2ccccc2)C(C)(C)c2ccccc21 | n | n | 37.8 | n | MT1-MMP act val=n
ClCCNc1nc2ccc(Cl)cc2[nH]1 | 13.9 | n | n | n | DDE Tn7 confirm=n;Tn7 DDE ctr=n
